Assay results published in paper PMC10720030 (ACS Omega, 2023).
Values joined by “and” are separate entries in the source; they are usually repeats but may differ in a detail not shown here. Equal entries are not always repeated. Where two headings read alike, the source gives them in different places.

Columns and labels:
[1] = test system: breast MCF-7 cancer cells; assay: Cytotoxicity using the MTT assay, MCF-7; assay type: cell-based; details: for inhibition at 100 µM: read-out: % of cell inhibition ± SD at [100 μM], MCF7
How it was run: (§1)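 MTT viability; cells grown with 10% FBS and 1% penicillin–streptomycin, exposed next day to five concentrations (0.01, 0.1, 1, 10, 100) for 48 h. MTT dye added for 3 h, then viability calculated against untreated control. IC50 taken from dose–response curve; mean ± SD of three independent triplicates (n = 3).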

liver HepG2 cancer cells = assay: Cytotoxicity using the MTT assay, HepG2; assay type: cell-based; details: for inhibition at 100 µM: read-out: % of cell inhibition ± SD at [100 μM], HepG2
How it was run: as §1

PIM-1 kinase = PIM-1 kinase (Homo sapiens, UniProt P11309); assay: PIM-1 kinase inhibitory assay; assay type: biochemical; details: for % of kinase inhibition, PIM-1 kinase: concentration not given
MCF-10A normal cells = assay: Cytotoxicity using the MTT assay, MCF-10A; assay type: cell-based; details: Homo sapiens, read-out: IC50 ± SD, MCF-10A
How it was run: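 Normal breast cells run in MTT viability assay. IC50 derived from dose–response curve; values are mean ± SD of three independent triplicate experiments (n = 3).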

MCF-7 cells [2] = assay: Annexin V/PI staining flow cytometry; assay type: cell-based; details: MCF-7, treated at IC50, 48 h
MCF-7 cells [3] = assay: DNA content-flow cytometry cell cycle analysis; assay type: cell-based; details: MCF-7, treated at IC50, 48 h; control 29.12%
MCF-7 cells [4] = assay: Autophagy evaluation using acridine orange flow cytometry; assay type: cell-based; details: MCF-7, 48 h, control 32.8 × 10^3
MCF-7 cells [5] = assay: Wound-healing assay; assay type: cell-based
[6] = test system: Solid Ehrlich carcinoma (SEC); assay: In vivo antitumor activity in SEC-bearing mice; design: species or system Swiss albino mice; details: 5 mg/kg I.P.; for tumor weight: n = 6, SEC control 198.5 ± 10.6; for tumor volume: n = 6, SEC control 274.8 ± 16.6
MCF-7 = details: read-out: IC50 against MCF-7; cited from earlier work
[7] = Homo sapiens, HepG2, 48 h, read-out: IC50 ± SD, HepG2, HepG2, MTT, 48 h, n = 3
[8] = read-out: IC50 ± SD, HepG2, HepG2, MTT, 48 h, n = 3
[9] = Homo sapiens, MCF7, 48 h, read-out: IC50 ± SD, MCF7, MCF7, MTT, 48 h, n = 3

Chain of PIM-1 kinase (P11309 whole entry): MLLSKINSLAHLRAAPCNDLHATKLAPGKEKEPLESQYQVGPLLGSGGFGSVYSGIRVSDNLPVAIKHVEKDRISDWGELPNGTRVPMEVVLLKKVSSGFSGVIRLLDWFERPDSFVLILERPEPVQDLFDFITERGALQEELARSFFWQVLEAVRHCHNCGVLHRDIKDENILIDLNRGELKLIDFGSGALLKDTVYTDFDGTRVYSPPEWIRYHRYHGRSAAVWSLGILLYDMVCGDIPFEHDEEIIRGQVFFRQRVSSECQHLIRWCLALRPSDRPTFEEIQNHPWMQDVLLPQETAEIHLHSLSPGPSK

IC50 (PIM-1 kinase) [nM] | % of kinase inhibition, PIM-1 kinase (PIM-1 kinase) [%] | SMILES | inhibition at 100 µM ([1]; Homo sapiens, MCF7, 48 h) [%] | inhibition at 100 µM (liver HepG2 cancer cells; Homo sapiens, HepG2, 48 h) [%] | further results
19.4 ± 0.7 | 94.3 ± 1.3 | CCCCCSc1nnc(COc2nc(C)cc(C)c2C#N)o1 [Compound 6, 4,6-Dimethyl-2-((5-(pentylthio)-1,3,4-oxadiazol-2-yl)methoxy)nicotinonitrile] | 78.2 ± 2.2 | 79.2 ± 2.2 | IC50 (liver HepG2 cancer cells; [7]): 5270 nM; IC50 (liver HepG2 cancer cells; [8]): 6640 ± 280 nM
– | – | C=CCSc1nnc(COc2nc(C)cc(C)c2C#N)o1 [Compound 5, 2-((5-(Allylthio)-1,3,4-oxadiazol-2-yl)methoxy)-4,6-dimethylnicotinonitrile] | 47 ± 1.4 | 69 ± 2.1 | –
– | – | COc1cccc2c1C(=O)c1c(O)c3c(c(O)c1C2=O)C[C@@](O)(C(=O)CO)C[C@@H]3O[C@H]1C[C@H](N)[C@H](O)[C@H](C)O1 [doxorubicin, reference compound] | 90.2 ± 2.1 | 79.1 ± 2.3 | IC50 [1, 9]: 2140 ± 100 nM; IC50 (liver HepG2 cancer cells; [7]): 2480 ± 100 nM; IC50 (MCF-10A normal cells): 15800 ± 630 nM; tumor weight [6]: 63.4 mg; tumor volume [6]: 112.3 mm^3
– | – | Cc1cc(C)c(C#N)c(OCC(=O)NCc2ccccc2)n1 [Compound 14, N-Benzyl-2-((3-cyano-4,6-dimethylpyridin-2-yl)oxy)acetamide] | 48.8 ± 1.2 | 35.5 ± 1.1 | –
– | – | CC(=O)OC[C@H]1O[C@H](Sc2nnc(COc3nc(C)cc(C)c3C#N)o2)[C@H](OC(C)=O)[C@@H](OC(C)=O)[C@H]1OC(C)=O [Compound 8, 2-((5-(2,3,4,6-Tetra-O-acetyl-α-D-galactopyranosylsulfanyl)-1,3,4-oxadiazol-2-yl)methoxy)-4,6-dimethylpyridine-3-carbonitrile] | 59.8 ± 1.7 | 57.8 ± 1.6 | –
– | – | CS(=O)(=O)CCNCc1ccc(-c2ccc3ncnc(Nc4ccc(OCc5cccc(F)c5)c(Cl)c4)c3c2)o1 [lapatinib] | – | – | IC50 (MCF-7): 4690 nM
– | – | Cc1cc(C)c(C#N)c(OCc2n[nH]c(=S)o2)n1 [Compound 2, 4,6-Dimethyl-2-((5-thioxo-4,5-dihydro-1,3,4-oxadiazol-2-yl)methoxy)nicotinonitrile] | 41.9 ± 1.9 | 43.5 ± 1.8 | –
42.3 ± 1.1 | 90.1 ± 2.7 | COC(=O)CNC(=O)COc1nc(C)cc(C)c1C#N [Compound 11, Methyl (2-((3-Cyano-4,6-dimethylpyridin-2-yl)oxy)acetyl)glycinate] | 78.6 ± 2.3 | 68.8 ± 1.6 | IC50 [1, 9]: 730 ± 40 nM
19.8 ± 1.1 | 94.9 ± 2.9 | Cc1cc(C)c(C#N)c(OCC(=O)N2CCCCC2)n1 [Compound 13, 4,6-Dimethyl-2-(2-oxo-2-(piperidin-1-yl)ethoxy)nicotinonitrile] | 64.6 ± 1.8 | 56.4 ± 1.4 | –
– | – | Cc1cc(C)c(C#N)c(OCc2nnc(SCc3ccccc3)o2)n1 [Compound 4, 2-((5-(Benzylthio)-1,3,4-oxadiazol-2-yl)methoxy)-4,6-dimethylnicotinonitrile] | 72.1 ± 2.9 | 75.8 ± 2.3 | –
– | – | CCOC(=O)CSc1nnc(COc2nc(C)cc(C)c2C#N)o1 [Compound 3, Ethyl 2-((5-(((3-Cyano-4,6-dimethylpyridin-2-yl)oxy)methyl)-1,3,4-oxadiazol-2-yl)thio)acetate] | 55.1 ± 2.1 | 57.8 ± 1.9 | –

SMILES | IC50 (PIM-1 kinase) [nM] | % of kinase inhibition, PIM-1 kinase (PIM-1 kinase) [%] | inhibition at 100 µM ([1]; Homo sapiens, MCF7, 48 h) [%] | inhibition at 100 µM (liver HepG2 cancer cells; Homo sapiens, HepG2, 48 h) [%] | further results
Cc1cc(C)c(C#N)c(OCC(=O)N2CCOCC2)n1 [Compound 12, 4,6-Dimethyl-2-(2-morpholino-2-oxoethoxy)nicotinonitrile] | 14.3 ± 0.6 | 97.5 ± 1.3 | 84.2 ± 2.6 | 85.1 ± 2.1 | IC50 [1, 9]: 500 nM; IC50 ([1]; read-out: IC50 ± SD, MCF7, MCF7, MTT, 48 h, n = 3): 510 ± 20 nM; IC50 (liver HepG2 cancer cells; [7]): 6600 nM; IC50 (liver HepG2 cancer cells; [8]): 5270 ± 200 nM; IC50 (MCF-10A normal cells): 52800 ± 2100 nM; early apoptosis (MCF-7 cells [2]): 23.18%; increase of apoptosis versus untreated control (MCF-7 cells [2]): 52.2 fold; late apoptosis (MCF-7 cells [2]): 10.25%; total apoptosis (MCF-7 cells [2]; untreated control 0.64%): 33.43%; S-phase cell population (%DIP S) (MCF-7 cells [3]): 36.02%; autophagic cell death (MCF-7 cells [4]): 87.6 × 10^3 cells; wound closure (MCF-7 cells [5]; MCF-7, after 48 h of treatment, control 95.6%): 71.8%; average L of migration (MCF-7 cells [5]; MCF-7, time 72 h): 0.32 mm; % closure (MCF-7 cells [5]; MCF-7, time 72 h, Cont.MCF-7 95.55): 71.85%; migrated cell area (MCF-7 cells [5]; MCF-7, time 72 h, total area 0.225): 0.161; tumor weight [6]: 72.8 mg and 72.8 ± 1.74 mg; tumor volume [6]: 159.2 mm^3 and 159.2 ± 10.1 mm^3; tumor inhibition ratio (TIR %) ([6]; n = 6, TIR % = C – T/C × 100): 42.1% and 42.1 ± 1.0%
